One assay relates to Staphylococcus aureus. The experiment in a line: Antibacterial activity against methicillin-sensitive Staphylococcus aureus ATCC 25923 after 24 hrs by resazurin dye based microdilution assay. Format: functional. Conditions: ATCC 25923, 24 h. The gist of the method: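 MIC taken as the lowest concentration giving visible inhibition and/or by resazurin (1 mg/mL). Gentamicin was the control. Run in duplicate, repeated at least three times.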
For orientation: Alamar Blue is a resazurin reagent that responds to reducing activity.

Assay [1] concerns Candida albicans. The experiment in a line: Growth inhibition of Candida albicans ATCC 10231 at 62.5 ug/ml incubated for 48 hrs under dark condition by broth microdilution method relative to control. It is filed as functional. Conditions: ATCC 10231, 48 h, read-out: GI. The gist of the method:
(§1)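 CLSI M27-A3 broth microdilution in RPMI-1640, DMSO ≤1%. Inoculum 1-5 × 10^3 CFU/mL. Incubated 48 h at 30 °C, dark. % inhibition = 100 − (OD405 test − sterility control)/(OD405 growth control − sterility control), with growth and sterility control wells. Triplicate.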
On the technique in general: In broth dilution the organism is exposed to a series of concentrations in liquid medium.

Assay [2] deals with Candida albicans. The experiment in a line: Growth inhibition of Candida albicans ATCC 10231 at 3.4 ug/ml incubated for 48 hrs under dark condition by broth microdilution method relative to control. It is filed as functional. Conditions: ATCC 10231, 48 h, read-out: GI.
Another assay relates to Trypanosoma cruzi. Kind of assay: Antitrypanosomal activity against Trypanosoma cruzi Tulahuen intracellular amastigote harboring LacZ infected in human U937 cells after 72 hrs by CPRG/Nonidet reagent based spectrophotometric method. It is filed as functional, cell-based. Conditions: U-937, 72 h. The gist of the method:
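U-937 cells at 2.5 × 10^5 cells/mL in RPMI-1640 with 10% serum and 0.1 µg/mL PMA were infected with β-galactosidase-transfected Tulahuen epimastigotes at 5 parasites per cell. Infected cells were exposed to 50, 12.5, 3.125 and 0.78 µg/mL for 72 h. CPRG (100 uM) and 0.1% Nonidet P-40 were added for 3 h, read at 570 nm. EC50 by Probit. Triplicate, at least two experiments; benznidazole as reference.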

Assay [3] has as its system Candida albicans. Kind of assay: Growth inhibition of Candida albicans ATCC 10231 at 250 ug/ml incubated for 48 hrs under dark condition by broth microdilution method relative to control. Format: functional. To be noted: ATCC 10231, 48 h, read-out: GI. The procedure, abridged:
as §1

Assay [4] concerns Candida albicans. Kind of assay: Growth inhibition of Candida albicans ATCC 10231 at 125 ug/ml incubated for 48 hrs under dark condition by broth microdilution method relative to control. It is filed as functional. Conditions: ATCC 10231, 48 h, read-out: GI. The gist of the method:
as §1

A further assay relates to Cryptococcus neoformans. The experiment in a line: Growth inhibition of Cryptococcus neoformans ATCC 32264 at 15.62 ug/ml incubated for 48 hrs under dark condition by broth microdilution method relative to control. Format: functional. To be noted: ATCC 32264, 48 h, read-out: GI. The procedure, abridged: as §1
A further assay has as its system Leishmania panamensis. Kind of assay: Antileshmanial activity against EpiR/GFP fused Leishmania panamensis MHOM/CO/87/UA140 intracellular amastigotes infected in human […] cells after 72 hrs by flow cytometric method. Format: functional, cell-based. Conditions: MHOM/CO/87/UA140, 72 h. The procedure, abridged:
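PMA-treated U-937 cells (3 × 10^5 cells/mL) infected with stationary-phase GFP L. panamensis promastigotes (15:1), 3 h at 34 °C, then washed. After 24 h, compounds added at 50, 12.5, 3.125 and 0.78 µg/mL for 72 h at 37 °C. EC50 by Probit; triplicate, two experiments.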

For assay [5], the system named is Candida albicans. The experiment in a line: Growth inhibition of Candida albicans ATCC 10231 at 15.62 ug/ml incubated for 48 hrs under dark condition by broth microdilution method relative to control. It is filed as functional. Conditions: ATCC 10231, 48 h, read-out: GI. The gist of the method:
as §1

Values after ≈ are worked out from the molar mass of the structure shown.

As to `O=Cc1cccc(Nc2ccnc3cc(Cl)ccc23)c1`, inhibition of growth against Staphylococcus aureus (MIC) required 62.5 µg/mL (≈ 221 µM). In addition, the inhibition of growth at 62.5 µg/mL with Candida albicans [1] was 19.6%. The inhibition of growth at 3.4 µg/mL with Candida albicans [2] came to 1.33%. Moreover, the EC50 is 1.15 µg/mL (≈ 4.07 µM) in the assay on Trypanosoma cruzi and 0.96 µg/mL (≈ 3.4 µM) in the assay with Leishmania panamensis. In addition, in the assay with Candida albicans [3], the inhibition of growth at 250 µg/mL is 59.2%. Also, the inhibition of growth at 125 µg/mL in the assay on Candida albicans [4] is 34.8%. Further, the results for the inhibition of growth at 15.62 µg/mL with Cryptococcus neoformans and with Candida albicans [5] were 9.47% and 10.8%, respectively.

One may read the MIC as the least concentration at which growth counts as inhibited. Broadly, the EC50 is the concentration giving half of the maximal effect.

The values above are taken from ChEMBL document CHEMBL4038284, “Synthesis of novel quinoline-based 4,5-dihydro-1H-pyrazoles as potential anticancer, antifungal, antibacterial and antiprotozoal agents” (Eur J Med Chem, 2017).
